According to ChEMBL document CHEMBL3120124, “Lead optimization of HMBA to develop potent HEXIM1 inducers” (Bioorg Med Chem Lett, 2014):

Columns and labels:
[1] = target: T1, Protein HEXIM1 (Homo sapiens) (UniProt O94992); experiment: Induction of HEXIM1 protein expression in human LNCAP cells at 500 uM after 24 hrs by Western blotting analysis relative to control; type: cell-based
T1 sequence (whole entry): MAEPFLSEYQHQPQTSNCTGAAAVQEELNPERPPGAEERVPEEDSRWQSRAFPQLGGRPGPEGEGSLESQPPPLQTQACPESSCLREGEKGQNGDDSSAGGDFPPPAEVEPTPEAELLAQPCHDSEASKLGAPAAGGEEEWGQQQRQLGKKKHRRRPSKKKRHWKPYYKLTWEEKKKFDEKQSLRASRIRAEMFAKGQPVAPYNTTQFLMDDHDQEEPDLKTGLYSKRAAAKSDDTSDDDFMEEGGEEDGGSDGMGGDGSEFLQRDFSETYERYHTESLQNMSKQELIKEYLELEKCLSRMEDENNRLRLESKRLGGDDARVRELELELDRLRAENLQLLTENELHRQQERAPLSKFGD
How it was run: (§1)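 LNCaP prostate cancer cells were treated for 24 h with vehicle, HMBA (5 mM; positive control) or analog at 500 μM, and selected analogs also at 100 μM. HEXIM1 was assessed by Western blot of cell extracts using a HEXIM1 antibody, with β-actin as loading control. Band intensities were quantified by densitometry. Representative of three independent experiments.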

[2] = Solubility of the compound in water; type: physicochemical
How it was run: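 Aqueous solubility was judged by the absence of precipitation in LNCaP cell culture medium at 100 μM.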

[3] = target: T1, Protein HEXIM1 (Homo sapiens); experiment: Induction of HEXIM1 protein expression in human LNCAP cells at 100 uM after 24 hrs by Western blotting analysis relative to control; type: cell-based; how it was run: as §1
[4] = target: T1, Protein HEXIM1 (Homo sapiens); experiment: Induction of HEXIM1 protein expression in human LNCAP cells after 24 hrs by Western blotting analysis; type: cell-based
LNCaP = experiment: Cytotoxicity against human LNCAP cells assessed as change in cell morphology at 500 uM; type: cell-based
[5] = target: T1, Protein HEXIM1 (Homo sapiens); experiment: Induction of HEXIM1 protein expression in human LNCAP cells at 0.05 mM after 24 hrs by Western blotting analysis relative to control; type: cell-based
[6] = target: T1, Protein HEXIM1 (Homo sapiens); experiment: Induction of HEXIM1 protein expression in human LNCAP cells at 0.1 mM after 24 hrs by Western blotting analysis relative to control; type: cell-based
[7] = target: T1, Protein HEXIM1 (Homo sapiens); experiment: Induction of HEXIM1 protein expression in human LNCAP cells at 0.5 mM after 24 hrs by Western blotting analysis relative to control; type: cell-based; how it was run: as §1
[8] = target: T1, Protein HEXIM1 (Homo sapiens); experiment: Induction of HEXIM1 protein expression in human LNCAP cells at 5 mM after 24 hrs by Western blotting analysis relative to control; type: cell-based
[9] = target: T1, Protein HEXIM1 (Homo sapiens); experiment: Induction of HEXIM1 protein expression in human LNCAP cells at 1 mM after 24 hrs by Western blotting analysis relative to control; type: cell-based

Row | fold change (FC) [1] | solubility [2] [µM] | fold change (FC) [3] | Structure (SMILES) | further results
1 | 0.16 | – | – | CS(=O)(=O)NCc1ccc(CNS(C)(=O)=O)cc1 | –
2 | 0.44 | – | – | CC(=O)N(C)CCCN(C)C(C)=O | –
3 | 0.67 | – | – | CS(=O)(=O)NC1CCC(NS(C)(=O)=O)CC1 (configuration not stated) | –
4 | 0.31 | – | – | CS(=O)(=O)NCCCCCCNS(C)(=O)=O | –
5 | 1.88 | > 100 | 0.06 | CC(=O)NC1CCC(NC(C)=O)CC1 (configuration not stated) | –
6 | 1.24 | – | – | CS(=O)(=O)NCC1CCC(CNS(C)(=O)=O)CC1 (configuration not stated) | –
7 | 0.46 | – | – | O=C(NCCCCCCNC(=O)c1ccccc1)c1ccccc1 | –
8 | 4.89 | > 100 | 1.23 | CCCC(=O)NCCCCCCNC(=O)CCC | Activity [4]: Dose-dependent effect
9 | 2.14 | – | – | CC(=O)NCC1CCC(CNC(C)=O)CC1 (configuration not stated) | Activity (LNCaP): Toxic
10 | 3.09 | > 100 | 0.43 | CC(=O)N(C)C1CCC(N(C)C(C)=O)CC1 (configuration not stated) | –
11 | 1.27 | > 100 | 1.22 | CN(C1CCC(N(C)S(C)(=O)=O)CC1)S(C)(=O)=O (configuration not stated) | –
12 | 2.8 | > 100 | 1.16 | COc1ccc(CC(=O)NCCCCCCNC(C)=O)cc1 | fold change (FC) [5]: 1.72; fold change (FC) [6]: 12.6; fold change (FC) [7]: 26.6; Activity [4]: Dose-dependent effect
13 | 0.4 | – | – | CC(=O)NCc1ccc(CNC(C)=O)cc1 | –
14 | 4.45 | > 100 | 1.34 | CCC(=O)NCCCCCCNC(=O)CC | Activity [4]: Dose-dependent effect
15 | 0.25 | – | – | CC(=O)N(C)CCCCCCN(C)C(C)=O | –
16 | 0.08 | – | – | CC(=O)NCCCCCCNC(=O)c1ccc(Cl)c([N+](=O)[O-])c1 | –

Row | fold change (FC) [1] | solubility [2] [µM] | fold change (FC) [3] | Structure (SMILES) | further results
17 | 0.68 | – | – | CC(=O)NCCCNC(C)=O | –
18 | 0.97 | > 100 | 1.55 | CN(CCCCCCN(C)S(C)(=O)=O)S(C)(=O)=O | –
19 | – | – | – | CC(=O)NCCCCCCNC(C)=O | fold change (FC) [8]: 2.21; fold change (FC) [9]: 23.6; fold change (FC) [7]: 8.15
20 | 2.86 | > 100 | 0.67 | CN(CCCN(C)S(C)(=O)=O)S(C)(=O)=O | –
21 | 1.38 | – | – | CC(=O)N(C)CC1CCC(CN(C)C(C)=O)CC1 (configuration not stated) | –
22 | 0.05 | – | – | CC(=O)N(C)CCCCCN(C)C(C)=O | –
23 | 1.39 | > 100 | 2 | CN(Cc1ccc(CN(C)S(C)(=O)=O)cc1)S(C)(=O)=O | –
24 | 1.07 | > 100 | 0.61 | CC(=O)NCCCCCCNC(=O)Oc1ccc(-c2ccccc2)cc1 | –
25 | 2.2 | > 100 | 3.8 | CC(=O)N(C)Cc1ccc(CN(C)C(C)=O)cc1 | –
26 | 0.22 | – | – | CS(=O)(=O)NCCCCCNS(C)(=O)=O | –
27 | 0.12 | – | – | CC(=O)NCCCCCNC(C)=O | –
28 | 4.45 | > 100 | 0.21 | CS(=O)(=O)NCCCNS(C)(=O)=O | –
29 | 0.05 | – | – | CN(CCCCCN(C)S(C)(=O)=O)S(C)(=O)=O | –
30 | 3.09 | > 100 | 0.41 | CN(CC1CCC(CN(C)S(C)(=O)=O)CC1)S(C)(=O)=O (configuration not stated) | –
31 | 1.93 | – | – | COc1ccc(C(=O)NCCCCCCNC(C)=O)cc1 | Activity (LNCaP): Toxic
